Assay results taken from paper PMC6263297 (Drug Design, Development and Therapy, 2018).
Like-named read-outs stand apart in the source and are kept apart here.

Experiments:
[1] = tested on: acute exacerbations of COPD; details: treated over 4 weeks; cited from earlier work
[2] = cited from earlier work
patients with asthma = details: oral 0.10, 0.25, and 0.50 mg once daily; cited from earlier work
[3] = assay type: in vivo, human (healthy Chinese volunteers); details: single doses over the range 0.25–0.50 mg
PDE4 enzyme = details: in vitro; cited from earlier work
[4] = cited from earlier work; remark: listed apart in the source
[5] = Safety assessment: treatment-related adverse events; assay type: in vivo, human (healthy Chinese volunteers)
Procedure, shortened: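 The same 12 volunteers received three single-dose periods (0.25, 0.375, 0.5 mg orally after >10 h fast, 10-day washouts), then 0.375 mg once daily for 11 days. Adverse events were collected by interview and monitoring and graded for relation to treatment (probably/possibly). Vital signs, physical examination, clinical laboratory tests and ECG were done at screening and at study completion.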

[6] = after receiving 0.5 mg roflumilast
[7] = single and multiple oral doses, all subjects
[8] = single- and multiple-dose studies together

What does the source list for O=C(Nc1c(Cl)cncc1Cl)c1ccc(OC(F)F)c(OCC2CC2)c1 [Roflumilast]?
percentage of sputum neutrophils [1]: statistically significant greater reduction; sputum myeloperoxidase concentration [1]: statistically significant greater reduction; number of AEs reported ([2]; 15 subjects after receiving 0.5 mg roflumilast): 59; Abdominal discomfort, share of subjects [2, 6]: 20%; Headache, share of subjects [2, 6]: 46.7%; Nausea, share of subjects [2, 6]: 20%; subjects who exited the study because of AEs ([2]; of 19 subjects, erectile dysfunction, visual flicker, blurred vision): 2 subjects; effect on forced expiratory volume in 1 second (patients with asthma): statistically significant effects with dose-related increases from baseline; mean t1/2 over the three single-dose groups [3]: ~ 20 hours; potency upon inhibition of the PDE4 enzyme relative to roflumilast N-oxide (PDE4 enzyme): three times more potent; effective half-life (t1/2) ([4]; after dosing of 0.5 mg roflumilast): 8 to 31 h; effect of food intake on Cmax (decrease) ([4]; food intake): ~ 40%; effect of food intake on Tmax (delay) ([4]; food intake): 1 h; effect of food intake on the total inhibitory activity of PDE4 ([4]; food intake): does not affect; number of TRAEs reported ([5]; 0.25 mg single dose): Seven; number of TRAEs reported ([5]; 0.375 mg multiple doses): 25; serious adverse events ([5]; across the trial): no serious adverse events; overall safety and tolerability ([5]; healthy Chinese volunteers, single doses 0.25–0.5 mg and multiple doses 0.375 mg): safe and well-tolerated; Any adverse event: number of subjects (%) reporting TRAEs ([5]; multiple doses 0.375 mg (n=12)): 12 subjects (%); number of TRAEs of moderate degree ([5]; presenting as acute gastroenteritis): one; number of TRAEs of severe degree ([5]; presenting as diarrhea): one; Diarrhea, share of subjects [5, 7]: 30.8%; Dizziness, share of subjects [5, 7]: 53.8%; Elevated creatine kinase level, share of subjects [5, 7]: 15.4%; Elevated total bilirubin level, share of subjects [5, 7]: 15.4%; Headache, share of subjects [5, 7]: 23.1%; Nausea, share of subjects [5, 7]: 53.8%; Upper respiratory tract infection, share of subjects [5, 7]: 23.1%; number of TRAEs of mild degree [5, 8]: Forty-six; total number of treatment-related adverse events [5, 8]: 48
